According to paper PMC3005847 (Biochemistry, 2010):
Changes are numbered by the printed parent chain.

Key:
[1] = target: T1, T. foetus IMPDH R322A (Tritrichomonas foetus, UniProt P50097, R322A); assay: Steady-state kinetics, R322A; type: biochemical; conditions: read-out: Km NAD^+, pH 8.0, 25 °C
T1 sequence (P50097 1-503 R322A): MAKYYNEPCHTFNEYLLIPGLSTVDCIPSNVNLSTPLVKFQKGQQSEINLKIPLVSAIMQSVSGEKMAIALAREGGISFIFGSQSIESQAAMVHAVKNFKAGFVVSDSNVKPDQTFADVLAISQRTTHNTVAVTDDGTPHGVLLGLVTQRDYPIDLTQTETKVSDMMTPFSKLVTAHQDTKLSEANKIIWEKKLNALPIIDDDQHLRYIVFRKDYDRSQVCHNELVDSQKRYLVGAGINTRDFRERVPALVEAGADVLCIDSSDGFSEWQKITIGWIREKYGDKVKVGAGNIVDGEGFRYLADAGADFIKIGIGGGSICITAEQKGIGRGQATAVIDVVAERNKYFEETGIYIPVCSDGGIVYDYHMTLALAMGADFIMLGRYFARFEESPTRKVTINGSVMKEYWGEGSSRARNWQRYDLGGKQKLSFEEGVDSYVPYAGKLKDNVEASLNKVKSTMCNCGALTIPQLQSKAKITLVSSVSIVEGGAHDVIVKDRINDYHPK

[2] = target: T2, T. foetus IMPDH Q324A (Tritrichomonas foetus, UniProt P50097, Q324A); assay: Steady-state kinetics, Q324A; type: biochemical
T2 sequence (P50097 1-503 Q324A): T1 sequence (P50097 1-503 R322A) with A322R, Q324A

[3] = target: T3, T. foetus IMPDH wild-type (Tritrichomonas foetus, UniProt P50097); conditions: cited from earlier work
[4] = target: T4, T. foetus IMPDH R322E (Tritrichomonas foetus, UniProt P50097, R322E); assay: Steady-state kinetics, R322E; type: biochemical; conditions: read-out: Km NAD^+, pH 8.0, 25 °C
T4 sequence (P50097 1-503 R322E): T1 sequence (P50097 1-503 R322A) with A322E
In short: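 Mutant enzyme was expressed in IMPDH-deficient E. coli H712 and IMP-affinity purified. Assay buffer was 50 mM Tris-Cl pH 8.0, 100 mM KCl, 1 mM DTT, at 25 °C. NADH production was monitored at 340 nm (ε = 6.22 mM−1cm−1). Initial velocities were fitted to Michaelis–Menten or to a form with uncompetitive substrate inhibition, giving Km.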

[5] = target: T3, T. foetus IMPDH wild-type; assay: Equilibrium dissociation constant by intrinsic protein fluorescence, wild-type; type: binding; conditions: corrected for non-specific quenching, assay buffer, 25 °C
[6] = target: T5, T. foetus IMPDH E323A (Tritrichomonas foetus, UniProt P50097, E323A); assay: Steady-state kinetics, E323A; type: biochemical; conditions: read-out: Km NAD^+, pH 8.0, 25 °C
T5 sequence (P50097 1-503 E323A): T1 sequence (P50097 1-503 R322A) with A322R, E323A

[7] = target: T4, T. foetus IMPDH R322E; assay: Equilibrium dissociation constant by intrinsic protein fluorescence, R322E; type: binding; conditions: assay buffer, 25 °C
In short: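 NAD+ titrated into 0.2–0.3 µM R322E enzyme. The enzyme was expressed in IMPDH-deficient E. coli H712 and IMP-affinity purified. Assay buffer was 50 mM Tris-Cl pH 8.0, 100 mM KCl, 1 mM DTT, at 25 °C. Intrinsic protein fluorescence read at ex 295 / em 344 nm, corrected for inner-filter effect. Nonspecific quenching measured by titrating ligand into L-tryptophan. Kd taken from the corrected binding curve.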

[8] = target: T4, T. foetus IMPDH R322E; assay: Multiple-inhibitor kinetics with tiazofurin and ADP, R322E; type: biochemical; conditions: R322E relative to wild-type
In short: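 Mutant enzymes were expressed in IMPDH-lacking E. coli H712 and purified by IMP-affinity chromatography. Tiazofurin and ADP were varied together in assay buffer (50 mM Tris-Cl pH 8.0, 100 mM KCl, 1 mM DTT) at 25 °C. NADH formation was followed at 340 nm. Initial velocities were fitted to a two-inhibitor equation giving Ki, Kj and interaction constant α.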

Row | SMILES | Km [1] [µM] | Km ([2]; read-out: Km NAD^+, pH 8.0, 25 °C) [µM] | Kii NAD^+ ([2]; uncompetitive substrate inhibition, pH 8.0, 25 °C) [mM] | Km ([3]; read-out: Km NAD^+) [µM] | Kii NAD^+ ([3]; uncompetitive substrate inhibition) [mM] | Km [4] [µM] | Kd [5] [µM] | Km [6] [µM] | Kd [7] [µM] | Decrease in affinity of tiazofurin caused by the mutation (factor) [8]
1 | NC(=O)c1ccc[n+]([C@@H]2O[C@H](COP(=O)([O-])OP(=O)(O)OC[C@H]3O[C@@H](n4cnc5c(N)ncnc54)[C@H](O)[C@@H]3O)[C@@H](O)[C@H]2O)c1 [NAD^+] | 910 ± 90 | 120 ± 20 | 2.4 ± 0.3 | 150 ± 30 | 7 ± 2 | 2600 ± 700 | 27 ± 6 | 300 ± 20 | 37 ± 10 | 
2 | NC(=O)c1csc([C@@H]2O[C@H](CO)[C@@H](O)[C@H]2O)n1 [TAZ, tiazofurin] |  |  |  |  |  |  |  |  |  | > 3
